The source made the active and inactive calls. The rule behind the calls is not given here.
Assays:
[1] = system: HeLa; experiment: Induction of cell cycle arrest in human HeLa cells assessed as accumulation at G2/M phase at 20 uM after 72 hrs by PI staining-based flow cytometric analysis (reference value: 25.44%); format: functional
[2] = system: Bel-7402; experiment: Induction of cell cycle arrest in human Bel7402 cells assessed as accumulation at S phase at 20 uM after 48 hrs by PI staining-based flow cytometric analysis (reference value: 25.01%); format: functional
[3] = system: HeLa; experiment: Induction of cell cycle arrest in human HeLa cells assessed as accumulation at G0/G1 phase at 20 uM after 48 hrs by PI staining-based flow cytometric analysis (reference value: 45.70%); format: functional
[4] = system: MCF7; experiment: Induction of cell cycle arrest in human MCF7 cells assessed as accumulation at S phase at 10 uM after 72 hrs by PI staining-based flow cytometric analysis (reference value: 27.09%); format: functional
[5] = system: MCF7; experiment: Induction of cell cycle arrest in human MCF7 cells assessed as accumulation at G0/G1 phase at 10 uM after 24 hrs by PI staining-based flow cytometric analysis (reference value: 50.76%); format: functional
[6] = system: HeLa; experiment: Induction of autophagy in human HeLa cells assessed as autophagosome accumulation at 20 uM after 72 hrs by MDC staining-based flow cytometric analysis (reference value: 1.92%); format: functional
[7] = system: MCF7; experiment: Induction of cell cycle arrest in human MCF7 cells assessed as accumulation at S phase at 10 uM after 48 hrs by PI staining-based flow cytometric analysis (reference value: 27.09%); format: functional
[8] = system: MCF7; experiment: Induction of cell cycle arrest in human MCF7 cells assessed as accumulation at G0/G1 phase at 10 uM after 48 hrs by PI staining-based flow cytometric analysis (reference value: 50.76%); format: functional
[9] = system: MCF7; experiment: Induction of autophagy in human MCF7 cells at 5 uM after 72 hrs by MDC staining-based flow cytometric analysis (reference value: 2.54%); format: functional
[10] = system: MCF7; experiment: Induction of cell cycle arrest in human MCF7 cells assessed as accumulation at G2/M phase at 10 uM after 24 hrs by PI staining-based flow cytometric analysis (reference value: 19.85%); format: functional
[11] = system: MCF7; experiment: Cytotoxicity against human MCF7 cells after 3 days by MTT assay; format: functional, cell-based; details: MCF7, 72 h
Summary of the method: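 MCF-7, HeLa and BEL-7402 cells were grown in RPMI 1640 with 10% heat-inactivated FBS, 1 mM glutamine and penicillin/streptomycin at 37 °C under 5% CO2. They were exposed to compound for 3 days, then read by MTT at 570 nm. Viability was taken as treated/control absorbance, and IC50 was derived from it. Values are mean SD of three independent experiments.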

[12] = system: MCF7; experiment: Induction of cell cycle arrest in human MCF7 cells assessed as accumulation at S phase at 10 uM after 24 hrs by PI staining-based flow cytometric analysis (reference value: 27.09%); format: functional
[13] = system: HeLa; experiment: Induction of apoptosis in human HeLa cells assessed as accumulation at subG1 phase at 20 uM after 48 hrs by PI staining-based flow cytometric analysis (reference value: 2.89%); format: functional
[14] = system: MCF7; experiment: Induction of autophagy in human MCF7 cells at 10 uM after 72 hrs by MDC staining-based flow cytometric analysis (reference value: 2.54%); format: functional
[15] = system: HeLa; experiment: Induction of autophagy in human HeLa cells assessed as increase in autophagosome formation at 20 and 40 uM after 72 hrs by AO staining-based fluorescence microscopic analysis; format: functional, cell-based
Summary of the method: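 Cells in RPMI 1640/10% FBS were exposed to compound or 0.1% DMSO for 72 h: MCF-7 at 5 and 10 µM, HeLa and BEL-7402 at 20 and 40 µM. They were incubated with […] acridine orange for 15 min, washed with PBS, and acidic vesicles were imaged by inverted fluorescence microscopy.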

Work on `Cc1ccc(S(=O)(=O)N[C@H](Cc2ccccc2)C(=O)OC[C@H](Cc2ccccc2)NC(=O)c2ccccc2)cc1` yielded an Activity [1] of 21.52%, an Activity [2] of 26.01% and an Activity [3] of 50.15%. It also gave an Activity [4] of 28.08%, an Activity [5] of 52.57% and an Activity [6] of 26.11%. It also gave an Activity [7] of 28.07%, an Activity [8] of 48.81% and an Activity [9] of 40.31%. It also gave an Activity [10] of 19.09%, an IC50 [11] of 5.87 µM and an Activity [12] of 24.98%. For the same compound, the Activity [13] was 2.12%, the Activity [14] was 56.08% and the Activity [15] was “Active”.

Reference: ChEMBL document CHEMBL3763127, “Design, synthesis and biological evaluation of novel asperphenamate derivatives” (Eur J Med Chem, 2016)
